This note sets out measurements from ChEMBL document CHEMBL3352122, “Design, synthesis and evaluation of 2-aminothiazole derivatives as sphingosine kinase inhibitors” (Bioorg Med Chem, 2014).

The target in data set [1] is T1, Sphingosine kinase 2 (Homo sapiens) (UniProt Q9NRA0).
T1 sequence (whole entry): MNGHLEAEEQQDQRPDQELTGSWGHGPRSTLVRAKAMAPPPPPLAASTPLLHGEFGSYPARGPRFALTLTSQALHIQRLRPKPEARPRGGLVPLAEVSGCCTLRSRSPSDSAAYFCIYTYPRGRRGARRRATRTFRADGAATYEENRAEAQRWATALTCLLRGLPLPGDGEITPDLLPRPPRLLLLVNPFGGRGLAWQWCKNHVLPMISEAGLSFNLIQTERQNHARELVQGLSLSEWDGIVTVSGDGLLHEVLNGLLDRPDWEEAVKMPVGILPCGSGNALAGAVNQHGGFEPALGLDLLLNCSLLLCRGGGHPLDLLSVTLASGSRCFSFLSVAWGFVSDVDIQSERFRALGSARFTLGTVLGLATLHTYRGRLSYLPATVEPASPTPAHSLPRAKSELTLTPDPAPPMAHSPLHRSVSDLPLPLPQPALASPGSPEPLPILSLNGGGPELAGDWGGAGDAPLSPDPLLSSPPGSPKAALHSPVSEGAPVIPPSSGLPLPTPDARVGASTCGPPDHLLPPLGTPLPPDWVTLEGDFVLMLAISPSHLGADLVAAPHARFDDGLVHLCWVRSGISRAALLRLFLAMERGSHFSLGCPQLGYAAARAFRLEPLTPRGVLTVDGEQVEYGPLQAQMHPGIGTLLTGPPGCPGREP
In words: Inhibition of human recombinant Sphk2 at 10 uM after 60 mins by ADP2 fluorescence intensity assay. Put shortly:
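Human recombinant SphK2 (stock 0.5 mg/mL in Tris-HCl pH 8.0/imidazole/DTT/glycerol) pre-incubated 15 min at RT with compound at 10 µM or DMSO. Reaction with D-erythro-sphingosine and ATP ran 60 min at RT at 10–15% substrate conversion. ADP was read by Transcreener ADP² FI competitive fluorescence against an ATP/ADP standard curve. % inhibition vs DMSO given as mean ± SEM of five independent experiments, one-sample t-test.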

Data set [2] deals with T2, Sphingosine kinase 2 (Homo sapiens, UniProt Q9NRA0).
T2 sequence (Q9NRA0 whole entry): T1 sequence (whole entry)
In words: Inhibition of human recombinant Sphk2 after 60 mins by ADP2 fluorescence intensity assay. The gist of the method: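 Recombinant human SphK2 pre-incubated 15 min at RT with inhibitor at eight increasing concentrations, then reacted with D-erythro-sphingosine and ATP for 60 min at RT, keeping substrate conversion at 10–15% within the linear range. […] IC50 was derived from the concentration–inhibition data.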

The nature of data set [3]: Cytotoxicity against human U937 cells at 30 uM after 24 hrs by LDH release assay. The class given is cell-based. To be noted: u-937, 24 h. Put shortly:
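U937 cells seeded at 1.5 × 10⁴ cells/well, then exposed 24 h to increasing compound concentrations or DMSO vehicle. After centrifugation (250 × g, 4 min), LDH in the supernatant was measured as loss of membrane integrity. Detergent-induced maximum release was set to 100%. Three experiments, mean ± SE.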
Background: LDH in the medium is a marker of cell lysis.

Calls of active or inactive are those of the source. The calls are words filed in the database; no cut-off is given here.

Regarding `COc1ccc(Nc2nc(C34CC5CC(CC(C5)C3)C4)cs2)cc1OC`, in data set [1], the inhibition entry is “inactive”. For the molecule `CSc1ccc(Nc2nc(-c3ccc(Cl)cc3)c(C)s2)cc1`, the inhibition result in data set [1] is “inactive”.

With `Cc1csc(Nc2nc(-c3nccs3)cs2)n1`, in data set [1], the inhibition came to 50%. Further, the IC50 in data set [2] worked out at 6.5 µM. The molecule further yielded an Activity in data set [3] of 0.69%. In the case of `Cc1csc(Nc2nc(-c3ccc(Cl)cc3)c(C)s2)n1`, the inhibition in data set [1] is 19.2%. Consider `COc1ccccc1Nc1nc(-c2ccc(Cl)cc2)cs1`, for which the inhibition result in data set [1] is “inactive”. Still for that read-out and setting: the value for `Oc1ccccc1Nc1nc(-c2ccc(Cl)cc2)cs1` was “inactive”; that for `COc1ccc(/C=C/C(=O)Nc2nccs2)cc1OC` was 26.5%; that for `COc1ccc(Nc2nc(-c3ccc(Cl)cc3)c(C)s2)cc1` was “inactive”. Take `c1cc2c(cc1Nc1nc(C34CC5CC(CC(C5)C3)C4)cs1)OCCO2`: in data set [1], the inhibition was found to be 31.7%. On to `Clc1ccc(-c2csc(Nc3ccc4c(c3)OCO4)n2)cc1`, for which, in data set [1], the inhibition entry was “inactive”. The same measure, in the same setting: next, `CSc1ccc(Nc2nc(C34CC5CC(CC(C5)C3)C4)cs2)cc1`: 18.6%. The same measure, in the same setting: next, `CN(C)c1ccc(Nc2nc(C34CC5CC(CC(C5)C3)C4)cs2)cc1`: “inactive”. Still for that read-out and setting: next, `CSc1ccc(Nc2nc(C34CC5CC(CC(C5)C3)C4)c(C)s2)cc1`: “inactive”; `Cc1sc(Nc2ccc(O)cc2)nc1-c1ccc(Cl)cc1`: “inactive”. Take `COc1ccccc1Nc1nc(C23CC4CC(CC(C4)C2)C3)cs1`: the inhibition in data set [1] came to 19%. As for `COc1ccc(Nc2nc(C34CC5CC(CC(C5)C3)C4)cs2)cc1`, the inhibition result in data set [1] is “inactive”. Regarding `FC(F)(F)Oc1ccc(Nc2nc(-c3ccc(Cl)cc3)cs2)cc1`, the inhibition entry in data set [1] is “inactive”. As to `COc1ccccc1Nc1nc(C23CC4CC(CC(C4)C2)C3)c(C)s1`, the inhibition in data set [1] was 41.6%. Consider `c1cc2c(cc1Nc1nc(C34CC5CC(CC(C5)C3)C4)cs1)OCO2`, for which the inhibition in data set [1] was 41.3%. Turning to `COc1cc(/C=C/C(=O)Nc2nccs2)cc(OC)c1OC`, the inhibition in data set [1] stood at 26.6%. `CN(C)c1ccc(Nc2nc(-c3ccc(Cl)cc3)cs2)cc1`: the inhibition entry in data set [1] is “inactive”. With `FC(F)(F)c1ccc(Nc2nc(-c3ccc(Cl)cc3)cs2)cc1`, the inhibition result in data set [1] is “inactive”.

As to `COc1cc(/C=C/C(=O)Nc2nc(-c3ccc(Cl)cc3)cs2)cc(OC)c1OC`, the inhibition in data set [1] is 32%. With `Oc1ccc(Nc2nc(-c3ccc(Cl)cc3)cs2)cc1`, the inhibition in data set [1] amounted to 15.5%.

Take `Oc1ccc(Nc2nc(-c3nccs3)cs2)cc1`: in data set [1], the inhibition result was “inactive”. In the case of `COc1ccc(Nc2nc(-c3ccc(Cl)cc3)cs2)cc1`, the inhibition entry in data set [1] was “inactive”.

Take `Oc1ccc(Nc2nc(-c3ccc(Br)cc3)cs2)cc1`: the inhibition in data set [1] turned out to be 10.3%. Take `COc1cc(Nc2nc(-c3ccc(Cl)cc3)c(C)s2)cc(OC)c1OC`: in data set [1], the inhibition result is “inactive”. Take `OCc1ccc(Nc2nc(-c3ccc(Cl)cc3)cs2)cc1`: the inhibition entry in data set [1] is “inactive”. As for `FC(F)(F)c1cc(Nc2nc(-c3ccc(Cl)cc3)cs2)cc(C(F)(F)F)c1`, in data set [1], the inhibition entry was “inactive”. For the molecule `COc1cc(Nc2nc(C34CC5CC(CC(C5)C3)C4)c(C)s2)cc(OC)c1OC`, the inhibition in data set [1] came out at 21.5%. On the same count and under the same terms, the value for `Clc1ccc(-c2csc(Nc3ccc4c(c3)OCCO4)n2)cc1` was “inactive”.

With `CSc1ccc(Nc2nc(-c3ccc(Cl)cc3)cs2)cc1`, in data set [1], the inhibition result is “inactive”.

On to `CC(C)c1ccc(Nc2nc(-c3ccc(Cl)cc3)cs2)cc1`, for which the inhibition entry in data set [1] is “inactive”. On to `COc1ccc(/C=C/C(=O)Nc2nc(-c3ccc(Cl)cc3)cs2)cc1OC`, for which, in data set [1], the inhibition amounted to 31.7%. In the case of `COc1cc(Nc2nc(-c3ccc(Cl)cc3)cs2)cc(OC)c1OC`, in data set [1], the inhibition result was “inactive”. For the molecule `Cc1csc(Nc2nc(C34CC5CC(CC(C5)C3)C4)c(C)s2)n1`, the inhibition in data set [1] is 20.9%. On to `CC(C)c1ccc(Nc2nc(C34CC5CC(CC(C5)C3)C4)cs2)cc1`, for which the inhibition result in data set [1] was “inactive”. Regarding `COc1cc(Nc2nc(C34CC5CC(CC(C5)C3)C4)cs2)cc(OC)c1OC`, the inhibition in data set [1] amounted to 20.8%. Consider `Oc1cccc(Nc2nc(-c3ccc(Cl)cc3)cs2)c1`, for which the inhibition entry in data set [1] was “inactive”.

For `COc1ccc(Nc2nc(-c3ccc(Cl)cc3)cs2)cc1OC`, in data set [1], the inhibition result is “inactive”. For `Cc1cc(CS(=O)(=O)c2ccccc2)cc(OCc2ccc(CN3CCC[C@@H]3CO)cc2)c1`, the inhibition in data set [1] stood at 14.7%.

In general, inhibition refers to the percentage by which the read-out fell short of the control. What is called IC50 is the point on the concentration scale where inhibition reaches its midpoint.
